# Measurements as given in article PMC7854864 (Cell chemical biology, 2020).
# pEC50, pIC50: −log10 of the molar value.
# What was measured:
# [1] = target: pure human MYC C171Y mutant protein (Homo sapiens, UniProt P01106, C186Y); experiment: Gel-based ABPP with pure C171Y mutant MYC protein; assay type: binding; settings: 50 μM, 2 h, 37°C
# Summary of the method: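 Pure human wild-type and C171Y MYC (0.3 μg in 50 μl PBS) labelled directly with alkyne probe (50 μM) for 2 h at 37 °C. Rhodamine-azide (1 μM final) attached by CuAAC, 1 h at room temperature. Samples run on reducing SDS/PAGE (4–20% gels), fixed in acetic acid/ethanol, and imaged by in-gel rhodamine fluorescence; silver stain used for loading.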
# [2] = system: MYC transcriptional activity; experiment: MYC luciferase reporter assay in HEK293T cells; assay type: cell-based, human; settings: for activity in MYC luciferase reporter assay: dose response, Table S4
# Summary of the method: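 HEK293T cells (DMEM, 10% FBS) seeded at 35,000/well and transfected with Lipofectamine 2000 (complexes formed 25 min at room temperature). Reporter: firefly luciferase driven by TATA box plus tandem E-box repeats; negative control lacked response elements. Cells treated with DMSO or test compound (50 μM screen, or dose series) for 24 h. Firefly and Renilla read; blank subtracted, Firefly:Renilla calculated per well, then normalised to vehicle. n=3.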
# endogenous c-MYC = endogenous c-MYC (Homo sapiens, UniProt P01106); experiment: EN4-alkyne-4 enrichment of endogenous MYC in cells; assay type: cell-based; settings: 231MFP cells, 50 μM, 4 h, in situ
# Sequence of endogenous c-MYC (P01106 16-454): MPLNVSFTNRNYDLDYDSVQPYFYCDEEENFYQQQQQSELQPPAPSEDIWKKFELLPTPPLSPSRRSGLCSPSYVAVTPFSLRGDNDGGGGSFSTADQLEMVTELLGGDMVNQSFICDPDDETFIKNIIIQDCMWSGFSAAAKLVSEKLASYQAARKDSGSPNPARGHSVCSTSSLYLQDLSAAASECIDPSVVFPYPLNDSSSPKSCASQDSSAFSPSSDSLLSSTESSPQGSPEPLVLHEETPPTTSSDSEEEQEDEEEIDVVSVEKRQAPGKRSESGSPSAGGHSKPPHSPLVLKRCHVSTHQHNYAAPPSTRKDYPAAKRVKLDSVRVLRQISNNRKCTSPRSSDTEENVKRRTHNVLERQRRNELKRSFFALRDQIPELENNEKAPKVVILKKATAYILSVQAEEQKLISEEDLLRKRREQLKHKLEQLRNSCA
# Summary of the method: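 231MFP cells at 70% confluency exposed in situ to DMSO or 50 μM alkyne probe for 4 h. Cells lysed by sonication and lysates normalised to 3.2 mg/mL. Probe-labelled proteins conjugated by CuAAC and pulled down. c-MYC in the pulldown detected by blotting; input c-MYC and vinculin also shown. n=3 biological replicates, quantified.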
# [3] = target: purified recombinant human MYC/MAX complex (Homo sapiens, UniProt P01106); experiment: MYC/MAX in vitro DNA binding to E-box consensus sequence; assay type: biochemical
# Sequence of purified recombinant human MYC/MAX complex (P01106 16-454, one chain of several): as the sequence (P01106 16-454) above
# Summary of the method: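 Human full-length c-MYC (0.2 μg) was pre-incubated for 30 min at 37 °C with DMSO or test compound diluted from 50 mM DMSO stock into dPBS. MAX (0.2 μg) was then added, and the mixture was transferred to wells coated with the E-box consensus sequence for 1 h binding. Bound complex was detected with primary and secondary antibodies following a commercial transcription-factor kit protocol. IC50 was derived from the dose-response.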
# [4] = target: C171Y mutant MYC protein (with MAX) (Homo sapiens, UniProt P01106, C186Y); experiment: MYC/MAX in vitro DNA binding with C171Y mutant MYC; assay type: biochemical; settings: 50 μM
# Sequence of C171Y mutant MYC protein (with MAX) (P01106 16-454 C186Y): as the sequence (P01106 16-454) above, with C171Y counted along it
# Summary of the method: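 Plate-based assay adapted from a c-Myc transcription factor kit. Test compound (50 μM; diluted from 50 mM DMSO stock into dPBS) or DMSO pre-incubated with 0.2 μg pure full-length wild-type or C171Y MYC for 30 min at 37 °C. Then 0.2 μg MAX added and the mixture bound to wells coated with the E-box consensus sequence for 1 h. Bound complex detected with primary and secondary antibodies.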
# pure human c-JUN protein = pure human c-JUN protein (Homo sapiens, UniProt P05412); experiment: Gel-based ABPP with pure JUN protein; assay type: binding; settings: Fig. S3b
# Sequence of pure human c-JUN protein (P05412 whole entry): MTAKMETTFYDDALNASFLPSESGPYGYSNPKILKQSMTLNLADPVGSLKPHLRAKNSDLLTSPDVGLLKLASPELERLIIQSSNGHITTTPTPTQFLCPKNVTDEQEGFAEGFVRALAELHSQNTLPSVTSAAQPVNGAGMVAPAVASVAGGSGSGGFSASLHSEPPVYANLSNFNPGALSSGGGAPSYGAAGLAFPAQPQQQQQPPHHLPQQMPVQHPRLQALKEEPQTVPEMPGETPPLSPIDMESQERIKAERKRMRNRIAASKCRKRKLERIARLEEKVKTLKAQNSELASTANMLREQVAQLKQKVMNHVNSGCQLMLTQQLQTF
# Summary of the method: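 Recombinant pure human c-JUN (0.1 μg) was pretreated with DMSO or test compound in 25 μl PBS for 1 h at 37 °C. It was then labeled with 200 nM IA-rhodamine for 1 h at room temperature. Samples were denatured in reducing Laemmli buffer at 90 °C for 5 min, separated on 4–20% SDS/PAGE gels, fixed, and read by in-gel fluorescence.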
# MYC target genes = experiment: RNA sequencing of EN4-treated 231MFP cells; assay type: cell-based, human; settings: 50 μM, 24 h
# Summary of the method: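 231MFP cells seeded in 6 cm dishes and treated with DMSO or 50 μM test compound for 24 h before RNA sequencing. Transcript changes reported as log₂ fold change of treated versus DMSO controls.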
# MYC = MYC (Homo sapiens, UniProt P01106); experiment: Cellular thermal shift assay; assay type: cell-based; settings: 231MFP cells, 50 μM, 2 h
# Sequence of MYC (P01106 16-454): as the sequence (P01106 16-454) above
# Summary of the method: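 231MFP cells (L15, 10% FBS, 37 °C, 0% CO2) at 80% confluence were exposed to test compound or DMSO at 50 μM for 120 min. They were then resuspended in PBS with protease inhibitors, still containing compound or DMSO, and heated for 3 min at eight temperatures (37.0–58.0 °C). After 3 min at 25 °C, cells were freeze-thaw lysed and spun at 20,000 g. Soluble c-MYC, MAX and GAPDH were measured by Western blot densitometry, relative to DMSO.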
# C171Y FLAG-MYC = experiment: MYC luciferase reporter in HEK293T cells expressing C171Y versus WT FLAG-MYC; assay type: cell-based, human; settings: 50 μM, 24 h
# Summary of the method: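 HEK293T cells seeded at 35,000/well and co-transfected with the MYC E-box luciferase reporter plus 1 μg/well FLAG-eGFP, FLAG-wild-type or FLAG-C171Y c-MYC plasmid (site-directed mutant), using Lipofectamine 2000 at 3:1 to DNA. Treated with DMSO or 50 μM test compound for 24 h. Blank-subtracted Firefly:Renilla expressed relative to DMSO set to 1; FLAG expression checked by Western blot.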
# [5] = system: 231MFP breast tumor xenograft; experiment: 231MFP tumor xenograft study; assay type: in vivo; settings: 50 mg/kg ip once per day, started 14 days after implantation, SCID mice
# Summary of the method: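 Female C.B17 SCID mice (6–8 weeks) received 1 × 10⁶ 231MFP cells subcutaneously in the flank, suspended in serum-free medium. From 2 weeks after implantation, vehicle (18:1:1 PBS/ethanol/PEG40) or 50 mg/kg test compound was given ip once daily. Tumour size measured weekly by calipers; unpaired two-tailed t-test.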
# [6] = system: 231MFP breast cancer cells; experiment: 231MFP cell proliferation; assay type: cell-based, human; settings: 50 μM, daily treatment, 72 h
# Summary of the method: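 231MFP cells (L15, 10% FBS, 37 °C, 0% CO2) seeded at 15,000/well in serum-containing L-15. Treated the next day with DMSO or test compound, with media and compound replaced daily for 72 h. Wells fixed and stained with 10% formalin plus Hoechst 33342 for 15 min at room temperature in the dark, washed and imaged. Reported as percent proliferation versus DMSO; unpaired two-tailed t-test.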
# MIZ1 or ZBTB17 = experiment: MIZ1/ZBTB17 level with EN4 treatment; assay type: cell-based; settings: Fig. S3f
# [7] = system: MYC-transformed mammary epithelial MCF10A cells; experiment: Serum-free cell survival, MYC-expressing MCF10A; assay type: cell-based, human; settings: 48 h
# Summary of the method: (§1)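 MCF10A parental or MYC-overexpressing cells (maintained in DMEM/F12K with 5% horse serum, EGF, cholera toxin, insulin and hydrocortisone) seeded at 40,000/well and allowed to adhere overnight. Treated with DMSO or test compound in serum-free medium for 48 h. Fixed and stained with formalin/Hoechst 33342, then imaged. Survival normalised to the DMSO control of each line set to 1; unpaired two-tailed t-test.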
# parental MCF10A cells = experiment: Serum-free cell survival, parental MCF10A; assay type: cell-based, human; settings: 48 h
# Summary of the method: as §1
# [8] = system: CDK2, CDC25A and MYC protein levels; experiment: Western blotting of MYC transcriptional targets in 231MFP cells; assay type: cell-based, human; settings: 50 μM, 36 h
# Summary of the method: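 231MFP cells treated with DMSO or 50 μM test compound for 36 h, with medium and treatment replenished at 24 h. CDK2, CDC25A and MYC levels measured by Western blot with vinculin as loading control. n=3 biological replicates; blots quantified; unpaired two-tailed t-test.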
# [9] = system: MYC transcriptional activity; experiment: MYC luciferase reporter upon JUN knockdown; assay type: cell-based, human; settings: HEK293T, siJUN, 24 h
# pure human MYC protein = pure human MYC protein (Homo sapiens, UniProt P01106); experiment: Gel-based ABPP with pure MYC protein; assay type: binding; settings: pre-incubation 30 min 37°C, then EN4-alkyne-2 50 μM 2 h
# Sequence of pure human MYC protein (P01106 16-454): as above
# Summary of the method: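 Pure human full-length MYC (0.3 μg in 50 μl PBS) pre-treated with DMSO or test compound for 30 min at 37 °C, then labelled with alkyne probe (50 μM) for 2 h at 37 °C. Rhodamine-azide (1 μM final) attached by CuAAC, 1 h at room temperature. Samples heated at 90 °C for 5 min in reducing Laemmli buffer, run on 4–20% gels, fixed, and read by in-gel fluorescence; silver stain used for loading.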
# MAX = MAX (Homo sapiens, UniProt P61244); experiment: Cellular thermal shift assay; assay type: cell-based; settings: 231MFP cells, 50 μM, 2 h
# Sequence of MAX (P01106 16-454 partner limits assumed): as the sequence (P01106 16-454) above
# Sequence of MAX (P61244 whole entry): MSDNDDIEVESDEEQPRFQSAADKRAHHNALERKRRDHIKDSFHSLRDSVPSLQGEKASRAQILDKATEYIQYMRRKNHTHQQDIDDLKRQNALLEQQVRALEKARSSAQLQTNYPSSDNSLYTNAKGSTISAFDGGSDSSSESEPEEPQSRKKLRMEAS
# Summary of the method: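 231MFP cells at 80% confluence treated with DMSO or 50 μM test compound for 120 min, then resuspended in PBS with protease inhibitors and compound or DMSO kept present. Aliquots heated 3 min at eight temperatures (37.0–58.0 °C), held 3 min at 25 °C, lysed by three liquid-nitrogen freeze-thaw cycles and spun 20,000 g, 20 min, 4 °C. Soluble MAX measured by Western blot with GAPDH as loading control; band intensity quantified.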
# Sequence of pure human MYC C171Y mutant protein (P01106 16-454 C186Y): as the sequence (P01106 16-454) above, with C171Y counted along it
structure (smiles),measurement,setting,value
"C#CCOc1ccc(NC(=O)c2ccc(CNC(=O)C=C)cc2)c(Oc2ccc(OCC)cc2)c1 [EN4-alkyne-2, 4-(acrylamidomethyl)-N-(2-(4-ethoxyphenoxy)-4-(prop-2-yn-1-yloxy)phenyl) benzamide]",probe labeling of C171Y mutant MYC compared to wild-type,[1],labeling was not observed
"C#Cc1ccc(Oc2ccc(OCC)cc2)c(NC(=O)c2ccc(CNC(=O)C=C)cc2)c1 [EN4-alkyne-4, 4-(acrylamidomethyl)-N-(2-(4-ethoxyphenoxy)-5-ethynylphenyl)benzamide]",pEC50,"[2]; Homo sapiens, HEK-293T, read-out: EC50 in MYC luciferase reporter assay",5.85
same,enrichment of endogenous c-MYC versus vehicle,endogenous c-MYC,significantly enriched endogenous c-MYC
C=CC(=O)NCc1ccc(C(=O)Nc2ccccc2Oc2ccc(OCC)cc2)cc1 [EN4],pIC50,"[3]; read-out: 50 % inhibitory concentration (IC50) for MYC/MAX binding to the E-box response element DNA consensus sequence, dose-response, Fig. 1d, pre-incubated with MYC 30 min before MAX",5.17
same,inhibition of MYC/MAX DNA binding with C171Y mutant compared to wild-type MYC,[4],significantly attenuated
same,competition against IA-rhodamine labeling of pure JUN,pure human c-JUN protein,competition of EN4 against labeling of pure JUN protein
same,expression of direct MYC target genes and MYC-regulated gene targets,MYC target genes,significantly downregulated
same,MYC thermal stability,MYC,significantly reduced MYC thermal stability
same,MYC inhibitory effect in cells expressing C171Y FLAG-MYC compared to WT FLAG-MYC,C171Y FLAG-MYC,significantly attenuated
same,tumor growth in vivo,[5],significantly attenuated tumor growth
same,inhibition of proliferation,[6],> 90%
same,level of MYC binding partner MIZ1 or ZBTB17,MIZ1 or ZBTB17,upregulation
same,cell survival of MYC-transformed MCF10A cells,[7],impaired the cell survival
same,cell survival of parental MCF10A cells,parental MCF10A cells,but not parental MCF10A cells
same,MYC protein levels,[8],substantially reduced
same,protein levels of CDK2 and CDC25A,[8],significantly lowered
same,inhibition of MYC luciferase reporter activity upon JUN knockdown compared to control cells,[9],comparable inhibitory effects
same,inhibition of MYC transcriptional activity in covalent ligand screen,"[2]; 50 μM, 24 h, HEK293T, Fig. 1b",strongest inhibition
same,competition of EN4-alkyne-2 labeling of pure MYC,pure human MYC protein,displaced the labeling of EN4-alkyne-2
same,MAX thermal stability,MAX,reduced the thermal stability
"CCOc1ccc(Oc2ccccc2NC(=O)c2ccc(CNC(=O)CCl)cc2)cc1 [EN4–3, 4-((2-chloroacetamido)methyl)-N-(2-(4-ethoxyphenoxy)phenyl)benzamide]",activity in MYC luciferase reporter assay,[2]; HEK293T,loss of activity
"CCOc1ccc(Oc2ccccc2NC(=O)c2ccc(CNC(=O)/C=C/C(F)(F)F)cc2)cc1 [EN4–6, (E)-N-(2-(4-ethoxyphenoxy)phenyl)-4-((4,4,4-trifluorobut-2-enamido)methyl) benzamide]",activity in MYC luciferase reporter assay,[2]; HEK293T,loss of activity
"CCOc1ccc(Oc2ccccc2NC(=O)c2ccc(CNC(=O)CC)cc2)cc1 [EN4–18, N-(2-(4-ethoxyphenoxy)phenyl)-4-(propionamidomethyl)benzamide]",inhibition of MYC/MAX DNA binding in vitro,[3]; Fig. S4,significantly inhibits MYC/MAX DNA binding
same,activity in MYC luciferase reporter assay,[2]; HEK293T,inhibited MYC luciferase reporter activity
